How the values were obtained:
[1] = Apparent permeability across apical to basolateral side in MDCK-MDR1 cells 120 mins by LC-MS/MS analysis; type: ADME, cell-based, Canis lupus familiaris; conditions: dog
[2] = Apparent permeability across apical to basolateral side in MDCK-MDR1 cells assessed as drug recovery; type: ADME, cell-based, Canis lupus familiaris; conditions: dog, read-out: Drug recovery
[3] = Apparent permeability across basolateral to apical side in MDCK-MDR1 cells 120 mins by LC-MS/MS analysis; type: ADME, cell-based, Canis lupus familiaris; conditions: dog
[4] = Efflux ratio of apparent permeability across basolateral to apical over apical to basolateral side in MDCK-MDR1 cells; type: ADME, cell-based, Canis lupus familiaris; conditions: dog
[5] = Chemical stability in PBS buffer at pH 7.4 assessed as compound recovery at 4 degC under autoclave condition; type: physicochemical
Method in brief: (§1)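 Compound solution in PBS, pH 7.4, held at 4 °C, tested as plain aqueous solution and after autoclaving. A separate sample was exposed to Co-60 gamma irradiation. Read-out is percent of compound recovered.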

[6] = Chemical stability of the compound assessed as drug recovery under Co-60 gamma irradiation condition; type: physicochemical; method in brief: as §1
[7] = molecular target: Prostaglandin E2 receptor EP2 subtype (Homo sapiens, UniProt P43116); test: Agonist activity at human EP2 receptor expressed in HEK293T/17 cells assessed as increase in GalphaS-mediated CREB activation at 10 uM measured after 6 to 24 hrs by SEAP reporter gene-based chemiluminescence assay relative to control; type: functional, cell-based
Prostaglandin E2 receptor EP2 subtype, sequence (P43116 whole entry): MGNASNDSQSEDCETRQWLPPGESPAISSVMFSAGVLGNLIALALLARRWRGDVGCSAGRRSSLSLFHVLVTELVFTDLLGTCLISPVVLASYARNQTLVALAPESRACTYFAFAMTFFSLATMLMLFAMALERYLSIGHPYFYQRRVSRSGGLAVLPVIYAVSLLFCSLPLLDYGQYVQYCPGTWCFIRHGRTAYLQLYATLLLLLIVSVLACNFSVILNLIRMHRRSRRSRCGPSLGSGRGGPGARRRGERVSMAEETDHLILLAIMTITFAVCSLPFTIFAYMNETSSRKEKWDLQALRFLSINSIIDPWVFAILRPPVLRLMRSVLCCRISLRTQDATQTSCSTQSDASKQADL

Question: Which results are given for CCC#CC[C@H](C)[C@H](O)/C=C/[C@H]1CC(F)(F)C(=O)N1CCCCCCC(=O)O?
Answer: Papp A→B at 2 h [1]: 0.59 ×10⁻⁶ cm/s; recovery [2]: 84%; Papp B→A at 2 h [3]: 11.8 ×10⁻⁶ cm/s; efflux ratio [4]: 20; Drug recovery [5]: 100%; Drug recovery [6]: 95%

Question: For CCC#CC[C@H](C)[C@H](O)/C=C/[C@H]1CCC(=O)N1CCCCCCC(=O)O, which Activity [7] is on record?
Answer: < 50%
